Results taken from ChEMBL document CHEMBL4196072, “Marliolide inhibits skin carcinogenesis by activating NRF2/ARE to induce heme oxygenase-1” (Eur J Med Chem, 2018).
One block for each compound: values may come before it. Active and inactive are the calls of the source. The calls are words filed in the database; no cut-off is given here.

Legend:
[1] = target: Kelch-like ECH-associated protein 1 (Homo sapiens) (UniProt Q14145); test: Binding affinity to Keap1 in human HaCaT cells assessed as induction of NRF2/ARE activation-mediated HO1 expression at 1 to 10 uM after 24 hrs by Western blot analysis; format: cell-based
Chain of Kelch-like ECH-associated protein 1 (Homo sapiens) (Q14145 whole entry): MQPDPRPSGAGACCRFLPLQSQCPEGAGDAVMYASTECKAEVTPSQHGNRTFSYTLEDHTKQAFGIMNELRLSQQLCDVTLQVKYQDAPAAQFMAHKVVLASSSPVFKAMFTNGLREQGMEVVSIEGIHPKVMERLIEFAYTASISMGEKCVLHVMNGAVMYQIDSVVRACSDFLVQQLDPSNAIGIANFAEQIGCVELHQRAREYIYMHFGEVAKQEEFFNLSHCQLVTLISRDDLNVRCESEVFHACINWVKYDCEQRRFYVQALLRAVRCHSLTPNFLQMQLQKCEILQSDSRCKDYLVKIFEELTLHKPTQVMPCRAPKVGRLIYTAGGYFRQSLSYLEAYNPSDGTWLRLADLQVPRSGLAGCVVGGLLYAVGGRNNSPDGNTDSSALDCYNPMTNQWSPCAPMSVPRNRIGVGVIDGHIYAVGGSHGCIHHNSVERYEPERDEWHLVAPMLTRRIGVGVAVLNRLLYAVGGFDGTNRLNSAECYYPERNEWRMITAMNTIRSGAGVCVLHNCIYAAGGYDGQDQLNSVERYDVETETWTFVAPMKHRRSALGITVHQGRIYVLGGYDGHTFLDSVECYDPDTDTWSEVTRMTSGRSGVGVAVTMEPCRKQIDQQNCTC
Method in brief: (§1)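 HaCaT cells were grown in RPMI with 10% FBS and Pen/Strep and treated with agent from DMSO stock (1/1000 dilution), across concentrations for 24 h or over a time course. Cells were lysed in RIPA buffer and protein was measured by BCA. Equal amounts were separated by SDS-PAGE, blotted to PVDF, blocked in 5% milk/PBST, probed overnight at 4°C with HO-1 or NRF2 antibody, and detected by ECL. Actin served as loading control.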

HaCaT [2] = test: Cell cycle arrest in human HaCaT cells assessed as accumulation at G1/S phase at 10 uM after 24 hrs by propidium iodide staining based flow cytometry
Method in brief: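 HaCaT cells were exposed to agent for 24 h, with etoposide as positive control. Cells (1x10⁶ per group) were fixed in PBS/70% EtOH (3:7), washed, stained with propidium iodide (20 µg/ml), and G1/S distribution was measured by flow cytometry.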

HaCaT [3] = test: Cytotoxicity against human HaCaT cells assessed as reduction in cell viability by measuring morphological changes at 10 uM after 24 hrs by phase contrast microscopic method; format: cell-based
Method in brief: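 HaCaT cells were exposed to agent or etoposide, and gross cell morphology was examined by phase-contrast microscopy.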

HaCaT [4] = test: Induction of apoptosis in human HaCaT cells assessed as increase in cleaved caspase-3 protein expression at 10 uM after 6 to 24 hrs by Western blot analysis; format: cell-based
Method in brief: (§2)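 HaCaT cells were exposed to agent or etoposide for various times. RIPA lysates were analysed by SDS-PAGE and Western blot with cleaved caspase-3 and cleaved PARP antibodies, with ECL detection and actin as loading control.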

HaCaT [5] = test: Induction of apoptosis in human HaCaT cells assessed as increase in cleaved PARP protein expression at 10 uM after 6 to 24 hrs by Western blot analysis; format: cell-based; method in brief: as §2
[6] = target: Kelch-like ECH-associated protein 1 (Homo sapiens) (UniProt Q14145); test: Binding affinity to Keap1 in human HaCaT cells assessed as activation of NRF2 by measuring nuclear translocation of NRF2 at 10 uM after 6 to 12 hrs by immunofluorescence assay; format: cell-based
Method in brief: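 Confluent HaCaT cells on glass were exposed to agent for 6 h and 12 h, blocked with 1% BSA for 30 min, and fixed with paraformaldehyde. They were incubated overnight at 4°C with NRF2 antibody, then with FITC-conjugated secondary antibody, and imaged by confocal microscopy.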

[7] = target: Kelch-like ECH-associated protein 1 (Mus musculus) (UniProt Q9Z2X8); test: Binding affinity to Keap1 in NRF2+/+ MEF assessed as induction of NRF2/ARE activation-mediated HO1 expression at 10 uM after 24 hrs by Western blot analysis; format: cell-based
Chain of Kelch-like ECH-associated protein 1 (Mus musculus) (Q9Z2X8 whole entry): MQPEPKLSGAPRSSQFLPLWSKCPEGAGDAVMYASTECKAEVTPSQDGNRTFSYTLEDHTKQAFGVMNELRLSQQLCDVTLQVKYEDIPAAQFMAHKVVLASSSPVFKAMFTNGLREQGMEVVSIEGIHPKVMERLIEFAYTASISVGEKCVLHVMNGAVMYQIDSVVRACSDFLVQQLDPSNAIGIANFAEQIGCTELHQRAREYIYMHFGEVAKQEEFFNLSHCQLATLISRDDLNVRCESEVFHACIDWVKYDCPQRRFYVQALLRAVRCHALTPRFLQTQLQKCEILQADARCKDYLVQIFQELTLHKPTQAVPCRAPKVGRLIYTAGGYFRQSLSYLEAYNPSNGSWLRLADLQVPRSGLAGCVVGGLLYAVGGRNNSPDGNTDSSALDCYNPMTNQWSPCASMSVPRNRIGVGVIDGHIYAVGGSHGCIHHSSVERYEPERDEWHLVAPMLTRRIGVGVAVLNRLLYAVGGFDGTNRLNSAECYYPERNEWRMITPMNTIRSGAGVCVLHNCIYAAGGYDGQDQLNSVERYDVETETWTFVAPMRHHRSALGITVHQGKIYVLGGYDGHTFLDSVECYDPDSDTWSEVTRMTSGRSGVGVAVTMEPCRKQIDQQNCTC

[8] = target: Kelch-like ECH-associated protein 1 (Mus musculus) (UniProt Q9Z2X8); test: Binding affinity to Keap1 in NRF2-/- MEF assessed as induction of HO1 expression at 10 uM after 24 hrs by Western blot analysis; format: cell-based
[9] = target: Kelch-like ECH-associated protein 1 (Mus musculus) (UniProt Q9Z2X8); test: Binding affinity to Keap1 in NRF2+/+ MEF assessed as induction of NRF2/ARE activation-mediated HO1 expression at 10 uM up to 8 hrs by RT-PCR method; format: cell-based
[10] = target: Kelch-like ECH-associated protein 1 (Mus musculus) (UniProt Q9Z2X8); test: Binding affinity to Keap1 in NRF2-/- MEF assessed as induction of NRF2/ARE activation-mediated HO1 expression at 10 uM up to 8 hrs by RT-PCR method; format: cell-based
[11] = target: Kelch-like ECH-associated protein 1 (Homo sapiens) (UniProt Q14145); test: Binding affinity to Keap1 in human HaCaT cells assessed as induction of NRF2/ARE activation-mediated HO1 expression at 10 uM by Western blot analysis; format: cell-based; settings: TDE = time-dependent effect; method in brief: as §1
HaCaT [12] = test: Cytotoxicity against human HaCaT cells assessed as reduction in cell viability at 10 uM after 24 hrs by MTT method; format: cell-based
Method in brief: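 HaCaT cells were seeded at 30,000 per well and exposed to agent at 10 µM for 24 h. After a PBS wash, cells were incubated with MTT (5 mg/ml) for 4 h, lysed in DMSO, and absorbance was read at 560 nm.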

Mus musculus [13] = test: Upregulation of NRF2 expression in skin lysates of mouse at 10 umole applied topically up to 24 hrs by Western blot analysis; format: functional, organism-based; settings: Zone of skin, Lysate
Mus musculus [14] = test: Upregulation of HO-1 expression in skin lysates of mouse at 10 umole applied topically up to 24 hrs by Western blot analysis; format: functional, organism-based; settings: Zone of skin, Lysate
Mus musculus [15] = test: Upregulation of GCLC expression in skin lysates of mouse at 10 umole applied topically up to 24 hrs by Western blot analysis; format: functional, organism-based; settings: Zone of skin, Lysate
Mus musculus [16] = test: Anti-carcinogenic effect in hairless mouse assessed as inhibition of number of DMBA/TPA-induced papilloma formation at 10 umol administered topically 3 times per week up to 10 weeks with TPA starting from 1 week post DMBA treatment; format: functional, organism-based
Method in brief: (§3)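 Male hairless mice (6 weeks old at purchase, acclimated one week) received a single topical dose of DMBA (2 µmole) or acetone vehicle in week 1. From week 2, the back was treated with TPA (10 nmole) alone or with test agent (10 µmole), three times per week. Papillomas were counted manually at the end of each week. At sacrifice, skin was formalin-fixed, paraffin-embedded and H/E-stained for phase-contrast imaging.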

Mus musculus [17] = test: Anti-carcinogenic effect in hairless mouse assessed as inhibition of incidence of DMBA/TPA-induced papilloma formation at 10 umol administered topically 3 times per week up to 10 weeks with TPA starting from 1 week post DMBA treatment; format: functional, organism-based; method in brief: as §3
Mus musculus [18] = test: Anti-carcinogenic effect in hairless mouse assessed as inhibition of DMBA/TPA-induced papilloma growth at 10 umol administered topically 3 times per week up to 10 weeks with TPA starting from 1 week post DMBA treatment by hematoxylin/eosin staining based phase-contrast microscopic method; format: functional, organism-based; method in brief: as §3
Mus musculus [19] = test: Downregulation of 8-OH-G expression in skin lysates of DMBA/TPA-induced mouse skin carcinogenesis model at 10 umol administered topically 3 times per week up to 10 weeks with TPA starting from 1 week post DMBA treatment by immunofluorescence microscopic method; format: functional, organism-based; settings: Zone of skin, Lysate
Method in brief: (§4)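 Skin came from the two-stage DMBA/TPA model in hairless mice: DMBA 2 µmole once topically, then TPA 10 nmole ± agent 10 µmole three times weekly. At sacrifice, skin was formalin-fixed and paraffin-embedded. Sections were incubated overnight at 4°C with 8-OH-G or 4-HNE primary antibody, then probed with FITC-conjugated secondary antibody for fluorescence imaging.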

Mus musculus [20] = test: Downregulation of 4-HNE expression in skin lysates of DMBA/TPA-induced mouse skin carcinogenesis model at 10 umol administered topically 3 times per week up to 10 weeks with TPA starting from 1 week post DMBA treatment by immunofluorescence microscopic method; format: functional, organism-based; settings: Zone of skin, Lysate; method in brief: as §4
[21] = target: Kelch-like ECH-associated protein 1 (Homo sapiens) (UniProt Q14145); test: Binding affinity to Keap1 in human HaCaT cells assessed as induction of NRF2/ARE activation-mediated HO1 expression at 10 uM after 6 to 24 hrs by Western blot analysis; format: cell-based; method in brief: as §1
[22] = target: Kelch-like ECH-associated protein 1 (Homo sapiens) (UniProt Q14145); test: Binding affinity to Keap1 in human HaCaT cells assessed as induction of NRF2/ARE activation-mediated HO1 mRNA expression at 10 uM RT-PCR method; format: cell-based; settings: TDE = time-dependent effect
Method in brief: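 HaCaT cells were treated at 10 µM (DMSO, 1/1000) for 4, 8 and 12 h. Total RNA was analysed by SYBR real-time RT-PCR with HO-1-specific primers. Cycling was 95 °C for 5 min; 40 cycles of 95 °C 10 s, 59 °C 10 s, 72 °C 20 s; then 95 °C 10 s.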

[23] = target: Kelch-like ECH-associated protein 1 (Homo sapiens) (UniProt Q14145); test: Binding affinity to Keap1 in human HaCaT cells at 10 nmol by immunoprecipitation assay; format: cell-based
Method in brief: (§5)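 Lysate (800 µg) from confluent HaCaT cells in RIPA buffer was mixed with biotin or biotinylated agent (10 nmole each). Pull-down was done with streptavidin-agarose beads overnight at 4°C. Beads were washed in ice-cold PBS, and bound KEAP1 and NRF2 were detected by Western blot.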

[24] = target: T1, Nuclear factor erythroid 2-related factor 2 (Homo sapiens) (UniProt Q16236); test: Binding affinity to NRF2 in human HaCaT cells at 10 nmol by immunoprecipitation assay; format: cell-based; method in brief: as §5
T1 sequence (whole entry): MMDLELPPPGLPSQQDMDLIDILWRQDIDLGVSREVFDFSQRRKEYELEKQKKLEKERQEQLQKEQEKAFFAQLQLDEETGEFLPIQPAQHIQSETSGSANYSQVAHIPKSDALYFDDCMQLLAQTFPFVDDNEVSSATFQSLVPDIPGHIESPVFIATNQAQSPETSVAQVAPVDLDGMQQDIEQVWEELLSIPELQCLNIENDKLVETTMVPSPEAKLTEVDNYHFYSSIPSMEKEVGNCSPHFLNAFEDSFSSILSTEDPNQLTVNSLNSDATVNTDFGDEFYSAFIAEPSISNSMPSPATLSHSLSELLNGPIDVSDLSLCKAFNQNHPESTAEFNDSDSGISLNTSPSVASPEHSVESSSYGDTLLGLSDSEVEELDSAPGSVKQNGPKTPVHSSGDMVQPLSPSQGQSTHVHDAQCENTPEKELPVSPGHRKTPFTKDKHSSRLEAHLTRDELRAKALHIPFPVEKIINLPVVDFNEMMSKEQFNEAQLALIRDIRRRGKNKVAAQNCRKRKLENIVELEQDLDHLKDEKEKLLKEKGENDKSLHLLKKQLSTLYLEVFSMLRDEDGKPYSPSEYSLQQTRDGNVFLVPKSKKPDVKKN

Activity [1]: Active
Activity [6]: Active
Activity [7]: Active
Activity [8]: inactive
Activity [9]: Active
Activity [10]: inactive
Activity [11]: Tde
SMILES: CCCCCCCCCCCCC/C=C1/C(=O)O[C@@H](C)[C@H]1O
Activity (HaCaT [2]): Non-Toxic
Activity (HaCaT [3]): Non-Toxic
Activity (HaCaT [4]): Non-Toxic
Activity (HaCaT [5]): Non-Toxic
Activity (HaCaT [12]): Non-Toxic
Activity (Mus musculus [13]): Active
Activity (Mus musculus [14]): Active
Activity (Mus musculus [15]): Active
inhibition (Mus musculus [16]): Active
inhibition (Mus musculus [17]): Active
inhibition (Mus musculus [18]): Active
Activity (Mus musculus [19]): Active
Activity (Mus musculus [20]): Active

Activity [21]: Active
Activity [22]: Tde
SMILES: CCCCCCCCCC/C=C1/C(=O)O[C@@H](C)[C@H]1O
Activity (HaCaT [12]): Non-Toxic

Activity [21]: Active
SMILES: CCCCCCCCCCCCC/C=C1/C(=O)O[C@@H](C)[C@@H]1O

Activity [21]: Active
SMILES: CCCCCCCCCCCCC/C=C1\C(=O)O[C@@H](C)[C@H]1O

Activity [21]: Active
Activity [22]: Tde
SMILES: CCCCCCCCCCCC/C=C1/C(=O)O[C@@H](C)[C@H]1O
Activity (HaCaT [12]): Non-Toxic
Activity (Mus musculus [13]): Active
Activity (Mus musculus [14]): Active
Activity (Mus musculus [15]): Active

Activity [23]: Active
Activity [24]: inactive
SMILES: C[C@@H]1OC(=O)/C(=C/CCCCCCCCCCCCNC(=O)CCCC[C@@H]2SC[C@@H]3NC(=O)N[C@@H]32)[C@@H]1O

Activity [21]: Active
Activity [22]: Tde
SMILES: CCCCCCCCCCC/C=C1/C(=O)O[C@@H](C)[C@H]1O
Activity (HaCaT [12]): Non-Toxic

Second part, the compound before the results:

SMILES: CCCCCCCCCCCCCC[C@@H]1C[C@H](O)OC1=O
Activity [21]: inactive

SMILES: CCCCCCCCCCCCC/C=C1/C(=O)O[C@@H](C)[C@H]1OC(=O)CC(C)C
Activity [21]: inactive

SMILES: CCC/C=C1/C(=O)O[C@@H](C)[C@H]1O
Activity [21]: inactive

SMILES: CCCCCCCCCCCCCC[C@H]1C(=O)O[C@@H](O)[C@H]1O
Activity [21]: inactive

SMILES: CCCCC/C=C1/C(=O)O[C@@H](C)[C@H]1O
Activity [21]: inactive

SMILES: CCCCCCCCCCCCC/C=C1\C[C@H](C)OC1=O
Activity [21]: inactive

SMILES: CCCCCCCCC/C=C1/C(=O)O[C@@H](C)[C@H]1O
Activity [21]: Active
Activity [22]: Tde
Activity (HaCaT [12]): Non-Toxic
